One may read the MIC as the least concentration at which growth counts as inhibited. The logD is the decadic logarithm of the distribution of all forms, ionised or not, between an organic phase and buffer at a given pH.

Data set [1] has as its system Mycolicibacterium phlei. Kind of data set: Antibacterial activity against Mycobacterium phlei. The format is functional. Put shortly:
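MIC by standard agar dilution, run in duplicate; estimated standard deviation under 0.15 log units; reported as log 1/MIC (molar).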

For data set [2], the system named is Staphylococcus aureus. Kind of data set: Antibacterial activity against Staphylococcus aureus at 200 ug/ml. The class given is functional, organism-based.
Data set [3] in a line: C18 corasil-octanol partition coefficient, log P of the compound in 0.01 M phosphate buffer at pH 7 by LC on C18 Corasil coated with 1-octanol. The note with it: octanol/0.01 M phosphate buffer (C18 Corasil-octanol).
Data set [4] is described as follows: C18 corasil-25 wt % MeOH partition coefficient, log K of the compound in 0.001 M phosphate buffer. The conditions noted are these: pH 7.4.
Data set [5] deals with Staphylococcus aureus. Nature of the data set: Antibacterial activity against Staphylococcus aureus. The class given is functional.
Data set [6] concerns Mycolicibacterium phlei. Nature of the data set: Antibacterial activity against Mycobacterium phlei at 640 ug/ml. The format is functional, organism-based.

Values after ≈ are worked out from the molar mass of the structure shown. Active and inactive are the calls of the source. The rule behind the calls is not given here.

Take `O=CN/C=C/c1ccc(F)cc1`: the MIC against Mycolicibacterium phlei [1] came out at 160 µg/mL (≈ 969 µM). For the same molecule, the outcome with Staphylococcus aureus [2] was inactive. In addition, the log distribution coefficient (logD) in data set [3] stood at 2.11. The “log K” value in data set [4] is reported as 0.33.
Take `O=CN/C=C/c1ccccc1`: the MIC amounted to 50 µg/mL (≈ 340 µM) against Staphylococcus aureus [5] and 640 µg/mL (≈ 4350 µM) in the data set on Mycolicibacterium phlei [1]. The same molecule gave a logD in data set [3] of 1.95. Besides, the “log K” value in data set [4] is 0.21.
For `O=CN/C=C/c1ccc([N+](=O)[O-])cc1` the same measures were 3 µg/mL (≈ 15.6 µM), 320 µg/mL (≈ 1670 µM), 1.94 and 0.24.
Consider `O=CN/C=C/c1cccs1`, for which the minimal inhibitory concentration (MIC) in the data set with Staphylococcus aureus [5] was 25 µg/mL (≈ 163 µM); with Mycolicibacterium phlei [1], 320 µg/mL (≈ 2090 µM).
`CCOc1ccc(/C=C/NC=O)cc1` displayed an MIC with Mycolicibacterium phlei [1] of 40 µg/mL (≈ 209 µM). The result with Staphylococcus aureus [2] was inactive. In addition, the pH-dependent lipophilicity (logD) in data set [3] was 2.31. Also, in data set [4], the “log K” value is listed as 0.65.
For `N#Cc1ccc(/C=C/NC=O)cc1` the same measures were 640 µg/mL (≈ 3720 µM), “inactive”, 1.62 and 0.04.
For `O=CN/C=C/c1ccc(C(F)(F)F)cc1`, the MIC stood at 100 µg/mL (≈ 465 µM) against Staphylococcus aureus [5] and 80 µg/mL (≈ 372 µM) against Mycolicibacterium phlei [1]. In addition, the log distribution coefficient (logD) in data set [3] was 3.06. Besides, the “log K” value in data set [4] was found to be 1.09.
For `O=CN/C=C/c1ccc(Cl)cc1`, the MIC against Staphylococcus aureus [5] was 200 µg/mL (≈ 1100 µM); with Mycolicibacterium phlei [1], 80 µg/mL (≈ 440 µM). For the same molecule, the log distribution coefficient (logD) in data set [3] is 2.7. For the same molecule, the “log K” value in data set [4] was 0.79.
For `CC(C)(C)c1ccc(/C=C/NC=O)cc1` the same measures were 200 µg/mL (≈ 984 µM), 80 µg/mL (≈ 394 µM), 3.82 and 1.71.
In the data set on Mycolicibacterium phlei [1], `CCCCC/C=C/NC=O` showed a minimal inhibitory concentration (MIC) of 40 µg/mL (≈ 283 µM). Besides, the outcome with Staphylococcus aureus [2] was inactive.
Turning to `CC(=O)Oc1ccc(/C=C/NC=O)cc1`, the MIC with Mycolicibacterium phlei [1] amounted to 640 µg/mL (≈ 3120 µM). Also, the result in the data set with Staphylococcus aureus [2] was inactive. The molecule also displayed a pH-dependent lipophilicity (logD) in data set [3] of 1.32. Further, the “log K” value in data set [4] was determined as 0.16.
For `O=CN/C=C/c1ccc(S(=O)(=O)c2ccccc2)cc1` the same measures were 320 µg/mL (≈ 1110 µM), “inactive”, 1.95 and 0.78.
For `CN(C)c1ccc(/C=C/NC=O)cc1`, in that order: 640 µg/mL (≈ 3360 µM), “inactive”, 2.03 and 0.48.
Turning to `CCN(CC)c1ccc(/C=C/NC=O)cc1`, it took 320 µg/mL (≈ 1470 µM) to inhibit growth in the data set with Mycolicibacterium phlei [1] (MIC). Besides, the result in the data set on Staphylococcus aureus [2] was inactive. This molecule also came in with a logD in data set [3] of 2.9.
The molecule `Cc1ccc(/C=C/NC=O)cc1` gave a minimal inhibitory concentration (MIC) in the data set with Mycolicibacterium phlei [1] of 40 µg/mL (≈ 248 µM). In addition, the result in the data set with Staphylococcus aureus [2] was inactive. The logD in data set [3] worked out at 2.45. Moreover, in data set [4], the “log K” value amounted to 0.66.
`COc1ccc(/C=C/NC=O)cc1` registered an MIC against Mycolicibacterium phlei [1] of 80 µg/mL (≈ 451 µM). Further, the outcome in the data set on Staphylococcus aureus [2] was inactive. The molecule further showed a logD in data set [3] of 1.94. In data set [4], the “log K” value turned out to be 0.28.
For `O=CN/C=C/c1ccc2ccccc2c1`, the MIC against Mycolicibacterium phlei [1] was 20 µg/mL (≈ 101 µM). Moreover, the outcome with Staphylococcus aureus [2] was inactive. The logD in data set [3] was 3.22. The “log K” value in data set [4] stood at 1.16.
Consider `CC(C)Oc1ccc(/C=C/NC=O)cc1`, for which it took 320 µg/mL (≈ 1560 µM) to inhibit growth with Mycolicibacterium phlei [1] (MIC). In the data set with Staphylococcus aureus [2], the outcome was inactive. Also, in data set [3], the logD turned out to be 2.61. Moreover, the “log K” value in data set [4] is 0.93.
Take `O=CN/C=C/c1ccc(O)cc1`: the outcome in the data set on Mycolicibacterium phlei [6] and with Staphylococcus aureus [2] was inactive.
Regarding `CSc1ccc(/C=C/NC=O)cc1`, the minimal inhibitory concentration (MIC) against Staphylococcus aureus [5] was found to be 100 µg/mL (≈ 517 µM); in the data set on Mycolicibacterium phlei [1], 40 µg/mL (≈ 207 µM). The molecule also displayed a pH-dependent lipophilicity (logD) in data set [3] of 2.55. For the same molecule, the “log K” value in data set [4] is 0.77.
In the data set with Mycolicibacterium phlei [1], `O=CN/C=C/C1CCCCC1` yielded an MIC of 160 µg/mL (≈ 1040 µM). Moreover, the result with Staphylococcus aureus [2] was inactive.
In the data set on Mycolicibacterium phlei [1], `O=CN/C=C/c1cccc2ccccc12` gave a minimal inhibitory concentration (MIC) of 80 µg/mL (≈ 406 µM). The result in the data set with Staphylococcus aureus [2] was inactive.
For the molecule `O=CN/C=C/c1ccc(I)cc1`, the MIC in the data set with Staphylococcus aureus [5] worked out at 200 µg/mL (≈ 732 µM); in the data set with Mycolicibacterium phlei [1] it was 160 µg/mL (≈ 586 µM). The logD in data set [3] came out at 3.18. Moreover, the “log K” value in data set [4] was 1.14.
As to `O=CN/C=C/c1ccco1`, the outcome in the data set with Mycolicibacterium phlei [6] and in the data set with Staphylococcus aureus [2] was inactive.
`CCCCOc1ccc(/C=C/NC=O)cc1`: the lowest concentration to inhibit growth against Mycolicibacterium phlei [1] (MIC) was 80 µg/mL (≈ 365 µM). In the data set on Staphylococcus aureus [2], the outcome was inactive. In data set [3], this molecule returned a logD of 3.32. Moreover, in data set [4], the “log K” value was found to be 1.62.
With `O=CN/C=C/c1ccc(Br)cc1`, the minimal inhibitory concentration (MIC) in the data set with Staphylococcus aureus [5] is 100 µg/mL (≈ 442 µM); in the data set with Mycolicibacterium phlei [1], 160 µg/mL (≈ 708 µM). Further, the logD in data set [3] worked out at 2.87. Also, in data set [4], the “log K” value is recorded as 0.96.
